From ChEMBL document CHEMBL1131219, “Inhibition of human alcohol dehydrogenases by formamides” (J Med Chem, 1998)

What was measured:
[1] = molecular target: All-trans-retinol dehydrogenase [NAD(+)] ADH4 (Homo sapiens, UniProt P08319); experiment: Inhibition of human alcohol dehydrogenase pi activity
Outline: (§1)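 Purified human isozyme in 46 mM sodium phosphate with 0.25 mM EDTA, pH 7.0, 25 °C. The varied substrate (ethanol, acetaldehyde or cyclohexanone) was chosen per enzyme, with coenzyme fixed at 0.2 mM NADH or 2.0 mM NAD+. Inhibitor varied over at least a 3-fold range, 20–25 conditions in duplicate.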

[2] = molecular target: T1, All-trans-retinol dehydrogenase [NAD(+)] ADH7 (Homo sapiens, UniProt P40394); experiment: Inhibition of human alcohol dehydrogenase sigma activity; outline: as §1
T1 sequence (P40394 whole entry): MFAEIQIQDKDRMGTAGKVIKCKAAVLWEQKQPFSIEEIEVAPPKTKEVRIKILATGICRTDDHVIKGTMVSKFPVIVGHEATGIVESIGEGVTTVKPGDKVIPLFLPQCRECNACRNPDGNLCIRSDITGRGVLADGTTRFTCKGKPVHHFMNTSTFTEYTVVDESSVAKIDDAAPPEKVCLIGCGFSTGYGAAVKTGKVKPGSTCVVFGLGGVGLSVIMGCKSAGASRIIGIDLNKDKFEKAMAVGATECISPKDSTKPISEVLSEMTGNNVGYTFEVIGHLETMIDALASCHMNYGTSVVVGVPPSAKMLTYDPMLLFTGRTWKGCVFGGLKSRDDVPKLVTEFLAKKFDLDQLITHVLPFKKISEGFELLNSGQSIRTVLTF

Alcohol dehydrogenase 1C = Alcohol dehydrogenase 1C (Homo sapiens, UniProt P00326); experiment: Inhibition of human alcohol dehydrogenase gamma2 activity; outline: as §1
Alcohol dehydrogenase 1C, sequence (P00326 whole entry): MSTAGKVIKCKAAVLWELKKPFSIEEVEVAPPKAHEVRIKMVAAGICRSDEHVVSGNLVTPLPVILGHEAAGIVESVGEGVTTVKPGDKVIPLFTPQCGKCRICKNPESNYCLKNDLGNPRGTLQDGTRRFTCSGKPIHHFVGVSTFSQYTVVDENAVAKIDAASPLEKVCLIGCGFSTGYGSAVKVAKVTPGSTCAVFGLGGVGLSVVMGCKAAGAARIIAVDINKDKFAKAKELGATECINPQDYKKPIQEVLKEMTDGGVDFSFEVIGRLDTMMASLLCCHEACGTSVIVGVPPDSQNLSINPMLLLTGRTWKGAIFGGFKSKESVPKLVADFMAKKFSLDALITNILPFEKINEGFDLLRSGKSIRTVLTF

Alcohol dehydrogenase 1A = Alcohol dehydrogenase 1A (Homo sapiens, UniProt P07327); experiment: Inhibition of human alcohol dehydrogenase alpha activity
Alcohol dehydrogenase 1A, sequence (P07327 whole entry): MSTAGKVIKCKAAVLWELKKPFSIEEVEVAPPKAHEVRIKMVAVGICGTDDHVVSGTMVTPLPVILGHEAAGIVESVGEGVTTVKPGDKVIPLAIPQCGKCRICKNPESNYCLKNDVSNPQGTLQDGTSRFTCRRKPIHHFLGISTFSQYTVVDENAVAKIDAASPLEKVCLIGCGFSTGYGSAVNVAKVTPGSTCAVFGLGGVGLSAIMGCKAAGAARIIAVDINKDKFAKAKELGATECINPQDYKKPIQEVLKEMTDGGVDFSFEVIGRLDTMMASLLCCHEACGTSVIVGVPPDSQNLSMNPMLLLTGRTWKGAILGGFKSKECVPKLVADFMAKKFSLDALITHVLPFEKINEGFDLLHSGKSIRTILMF
Outline: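 Purified human α isozyme. Buffer was 46 mM sodium phosphate with 0.25 mM EDTA, pH 7.0, 25 °C; runs were also done in 33 mM phosphate/EDTA, pH 8.0. NADH 0.2 mM or NAD+ 2.0 mM held fixed. NADH change followed at 340 nm.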

[3] = molecular target: All-trans-retinol dehydrogenase [NAD(+)] ADH1B (Homo sapiens, UniProt P00325); experiment: Inhibition of human alcohol dehydrogenase beta 1 activity; outline: as §1
All-trans-retinol dehydrogenase [NAD(+)] ADH1B, sequence (P00325 whole entry): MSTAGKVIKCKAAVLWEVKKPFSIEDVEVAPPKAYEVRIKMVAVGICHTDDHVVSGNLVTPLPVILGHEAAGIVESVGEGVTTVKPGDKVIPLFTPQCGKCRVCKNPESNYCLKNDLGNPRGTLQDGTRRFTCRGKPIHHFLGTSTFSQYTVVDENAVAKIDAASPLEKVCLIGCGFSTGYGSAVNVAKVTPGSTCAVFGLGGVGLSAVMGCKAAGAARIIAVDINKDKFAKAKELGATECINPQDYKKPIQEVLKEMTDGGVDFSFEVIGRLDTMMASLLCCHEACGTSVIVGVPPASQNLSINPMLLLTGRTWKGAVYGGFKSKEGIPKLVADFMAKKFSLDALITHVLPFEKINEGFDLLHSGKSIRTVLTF

Alcohol dehydrogenase = Alcohol dehydrogenase (Equus caballus, UniProt P00327+P00328); experiment: Inhibition of horse liver alcohol dehydrogenase activity
[4] = molecular target: T1, All-trans-retinol dehydrogenase [NAD(+)] ADH7; experiment: Inhibitory activity against human alcohol dehydrogenase sigma.; outline: as §1

All-trans-retinol dehydrogenase [NAD(+)] ADH4, sequence (P08319 whole entry): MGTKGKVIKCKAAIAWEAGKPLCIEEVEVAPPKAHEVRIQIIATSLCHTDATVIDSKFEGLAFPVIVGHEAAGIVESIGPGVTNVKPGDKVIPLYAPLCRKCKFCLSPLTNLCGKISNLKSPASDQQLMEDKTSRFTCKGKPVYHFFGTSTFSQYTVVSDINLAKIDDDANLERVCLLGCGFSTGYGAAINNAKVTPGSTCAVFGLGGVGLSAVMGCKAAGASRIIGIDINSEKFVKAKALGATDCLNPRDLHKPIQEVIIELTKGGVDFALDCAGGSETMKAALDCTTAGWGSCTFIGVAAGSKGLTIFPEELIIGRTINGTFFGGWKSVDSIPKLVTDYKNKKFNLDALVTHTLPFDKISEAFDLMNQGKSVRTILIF

Ki [1] [µM]	Ki [2] [µM]	Ki (Alcohol dehydrogenase 1C) [µM]	Ki (Alcohol dehydrogenase 1A) [µM]	Ki [3] [µM]	Ki (Alcohol dehydrogenase) [µM]	Ki [4] [µM]	Structure (SMILES)
96	930	4.6	0.88	4600	110		O=CN(C1CCCC1)C1CC1
	640	120	5.9	250	440		O=CN(C1CCCCC1)C1CC1
40	100	0.41	7	1.7	5.4		CCCCCCC(C)NC=O (centres undefined)
150	28	13	3.9	7.3	7.6		O=CNC1CCCC1
31	960	2.1	1.9	1900	1100		CCCCCCCN(C=O)C1CC1
		1000	7.4	1600	2600		O=CN(C1CCCC1)C1CCCC1
11	0.74	12	3.6	0.33	3		CCCCCCCNC=O [HEPTYLFORMAMIDE]
120	4900	40	5.5	920	600		CN(C=O)C1CCCCC1
84	380	5.2	2.3	3.4			O=CNC1CCCCC1 [CYCLOHEXYLFORMAMIDE]
		160	14	4000	5200		CCCN(C=O)C1CCCCC1
340	180	54	5.5	26	13		CC(C)CNC=O
300	21	120	5.6	5.5	10		CCCNC=O
		33	4.5	1500	1400		CCN(C=O)C1CCCCC1
1900	210	15	22	19	2.6		CC(C)NC=O
280	1800	19	1.8	4900	7200		O=CN(C1CCC1)C1CCC1
5200	300	700	33	6.4	100		O=CNC1CC1
191	1700	21	4.5	2800	1900		CCCN(C=O)C1CCCC1
110	30	100	7.2	11	16		CCCCNC=O
150	1300	83	24	46	470		CC(C)N(C=O)C1CCCCC1
450		45	3.8	2.9	1.7	54	O=CNC1CCC1
7.1	47	5.8	3.6	1	12		O=CNCC1CCCCC1
360	1100	47	0.36	10000	8600		O=CN(C1CCCC1)C1CCC1 [CYCLOBUTYL(CYCLOPENTYL)FORMAMIDE]
